Data: ChEMBL document CHEMBL1124297, “7-Aminoquinolines. A novel class of agents active against herpesviruses” (J Med Chem, 1988)
≈ marks a conversion by molar mass, not a printed value.

Key:
KB (Homo sapiens) = assay: In vitro cytotoxicity in uninfected KB cells; Low drug solubility
Human alphaherpesvirus 1 [1] = assay: Inhibitory activity against herpes simplex virus type-1 (HSV-1) replication in KB cells; format: functional, organism-based; settings: Human alphaherpesvirus 1, KB
Method in brief: (§1)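 HSV-1 (HF strain)-infected KB cells were treated in duplicate for 20 h with five or six half-log dilutions of compound. The disrupted cultures were serially diluted onto BHK 21/4 cells, and titers were determined by counting macroscopic plaques. I50 came from linear regression of log concentration versus % inhibition of viral replication. Each assay included 10 µg/mL ara-A as positive control, and a set was rejected if ara-A deviated by more than 1.5 SD.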

Human alphaherpesvirus 1 [2] = assay: In vitro therapeutic index as ratio of cytotoxicity to inhibition of viral replication; format: organism-based; settings: human alphaherpesvirus 1, in vitro; read-out: Therapeutic index
Method in brief: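 Ratio of the cytotoxicity I50 to the HSV-1 replication I50, rounded to the nearest whole number. Cytotoxicity I50 was the mean of four I50 values (Lowry protein, 3H-amino acid uptake, diphenylamine DNA, [3H]thymidine uptake) in uninfected KB cells after 20 h. Replication I50 was from plaque titers of infected KB cultures after 20 h.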

Human alphaherpesvirus 1 [3] = assay: Inhibitory activity against herpes simplex virus type-1 (HSV-1) replication in infected KB cells; format: functional, organism-based; settings: Human alphaherpesvirus 1, KB
Method in brief: as §1

| Structure (SMILES) | IC50 (KB (Homo sapiens)) | IC50 (Human alphaherpesvirus 1 [1]) | selectivity ratio (Human alphaherpesvirus 1 [2]) | IC50 (Human alphaherpesvirus 1 [3]) |
| --- | --- | --- | --- | --- |
| Cc1c(N(C)C)nc2cc(N(C)C)ccc2c1Cl | > 32 µg/mL | 49 µg/mL (≈ 186 µM) | – | – |
| CCC(=O)C(CCCCCCOc1ccc(OC)cc1Cl)C(=O)CC [ARILDONE] | – | 11 µg/mL (≈ 29.8 µM) | 7 | – |
| CN(C)c1ccc2ccc(N(C)C)nc2c1 | – | 6 µg/mL (≈ 27.9 µM) | 3 | – |
| CN(C)c1ccc2c(N(C)C)cc(N(C)C)nc2c1 | – | 5 µg/mL (≈ 19.4 µM) | 4 | – |
| O=C(O)P(=O)(O)O [FOSCARNET] | – | 189 µg/mL (≈ 1500 µM) | 8 | – |
| CNc1ccc2ccc(N(C)C)cc2n1 | – | 11 µg/mL (≈ 54.7 µM) | 2 | – |
| CC(=O)Nc1ccc2c(C)cc(N)nc2c1 | – | 10 µg/mL (≈ 46.5 µM) | 3 | – |
| CN(C)c1ccc2ccc(N)cc2n1 | – | 51 µg/mL (≈ 272 µM) | 3 | – |
| CNc1cc(C)nc2cc(N(C)C)ccc12 | – | 6 µg/mL (≈ 27.9 µM) | 2 | – |
| Nc1ccc2ccc(N)nc2c1 | – | 10 µg/mL (≈ 62.8 µM) | – | – |
| Cc1cc(Cl)nc2cc(N)ccc12 | – | 53 µg/mL (≈ 275 µM) | 3 | – |
| Cc1c(Cl)nc2cc(N(C)C)ccc2c1Cl | > 32 µg/mL | 13 µg/mL (≈ 51 µM) | 2 | – |
| CCN(CC)CCCC(C)Nc1ccnc2cc(Cl)ccc12 (stereo not given) [CHLOROQUINE] | – | 27 µg/mL (≈ 84.4 µM) | 3 | – |
| CC(=O)Nc1ccc2c(C)cc(Cl)nc2c1 | – | 21 µg/mL (≈ 89.5 µM) | 4 | – |
| Cc1cn([C@@H]2O[C@H](CO)[C@@H](O)[C@@H]2O)c(=O)[nH]c1=O | – | 0.6 µg/mL (≈ 2.32 µM) | 833 | – |
| Cc1cc(N)nc2cc(N)ccc12 | – | 4 µg/mL (≈ 23.1 µM) | 7 | – |
| CC(=O)Nc1ccc2c(C)cc(N(C)C)nc2c1 | – | 18 µg/mL (≈ 74 µM) | 6 | – |
| Cc1cc(N(C)C)nc2cc(N)ccc12 | – | 6 µg/mL (≈ 29.8 µM) | 2 | – |
| Cc1cnc2cc(N(C)C)ccc2c1 | – | 7.6 µg/mL (≈ 40.8 µM) | 9 | – |
| CN(C)c1ccc2ccc(N)nc2c1 | – | 2 µg/mL (≈ 10.7 µM) | 5 | – |
| CN(C)c1ccc2ccc(O)nc2c1 | – | 30 µg/mL (≈ 159 µM) | 5 | – |
| CC(=O)Nc1ccc2c(C)ccnc2c1 | – | 31 µg/mL (≈ 155 µM) | 7 | – |
| Cc1c(O)nc2cc(N(C)C)ccc2c1O | – | – | 3 | 29 µg/mL (≈ 133 µM) |
| Cc1ccc2ccc(N(C)C)cc2n1 | – | 4.5 µg/mL (≈ 24.2 µM) | 9 | – |
| Cc1ccnc2cc(N)ccc12 | – | 40 µg/mL (≈ 253 µM) | 2 | – |
| Nc1ncnc2c1ncn2[C@@H]1O[C@H](CO)[C@@H](O)[C@@H]1O [VIDARABINE] | – | 5.6 µg/mL (≈ 21 µM) | 7 | – |
| Cc1cc(Cl)c2ccc(N(C)C)cc2n1 | – | 7 µg/mL (≈ 31.7 µM) | 3 | – |
| Cc1cc(O)c2ccc(N(C)C)cc2n1 | – | 23 µg/mL (≈ 114 µM) | 19 | – |
| Cc1cc(N(C)C)c2ccc(N(C)C)cc2n1 | – | 9 µg/mL (≈ 39.2 µM) | 2 | – |
| Nc1nc2c(ncn2COCCO)c(=O)[nH]1 [ACYCLOVIR] | – | 2.6 µg/mL (≈ 11.5 µM) | > 38 | – |
